≈ marks a conversion by molar mass, not a printed value.
What was measured:
[1] = tested on: Mycobacterium tuberculosis; assay: Antitubercular activity against Mycobacterium tuberculosis H37Rv incubated for 7 days by microplate alamar blue assay; assay type: functional; details: time 7 day, 168 h
Summary of the method: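 MIC determined by microplate alamar blue assay (MABA) following a published protocol.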

[2] = Inhibition of mitochondrial protein synthesis in rat H9c2 cells measured after 5 days by ELISA; assay type: cell-based; details: H9c2, 120 h
Summary of the method: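 H9C2 cells in DMEM with 10% FBS, seeded 1500/well. After 18 h, compound added at final 0.03–200 μM (3-fold series), then 5 days at 37 °C, 5% CO2; 0.5% DMSO negative control. MPS inhibition read by MitoBiogenesis In-Cell ELISA; IC50 calculated.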

[3] = Stability in CD-1 mouse liver microsome assessed as parent compound remaining at 1 uM measured after 30 mins in presence of NADPH by LC-MS/MS analysis; assay type: ADME; details: liver microsomes, read-out: Stabilty
Summary of the method: (§1)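 Liver microsomes (male CD-1 mouse or pooled human), 1 mg/mL protein, compound 1 µM, 37°C with shaking. Started with 1 mM NADPH or run without cofactor. Quenched with ice-cold ACN/MeOH containing internal standard. Parent quantified by LC-MS/MS; 30 min concentration normalised to time zero.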

[4] = Stability in CD-1 mouse liver microsome at 1 uM measured after 30 mins in absence of NADPH by LC-MS/MS analysis; assay type: ADME; details: microsomes, 0.5 h; summary of the method: as §1
[5] = Cmax in Balb/c mouse at 25 mg/kg, po by LC-MS/MS analysis; assay type: ADME, organism-based; set-up: route oral, dose 25 mg/kg; details: in vivo
Summary of the method: (§2)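 Female BALB/c mice (20–25 g), five per route. Oral dose 25 mg/kg in 0.5% carboxymethyl cellulose; i.v. dose 2.5 mg/kg in 10% DMSO/physiological saline. Blood sampled 5 min–72 h after p.o. and 2 min–48 h after i.v. Analyte quantified by LC/MS/MS (ESI positive, C18, isocratic methanol/water). Parameters from non-compartmental analysis.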

[6] = AUC (0 to infinity) in Balb/c mouse at 25 mg/kg, po by LC-MS/MS analysis; assay type: ADME, organism-based; set-up: route oral, time infinity, dose 25 mg/kg; details: in vivo; summary of the method: as §2
[7] = MRT (0 to t) in Balb/c mouse at 25 mg/kg, po by LC-MS/MS analysis; assay type: ADME, organism-based; details: in vivo; summary of the method: as §2
[8] = Terminal half life in Balb/c mouse at 2.5 mg/kg, iv by LC-MS/MS analysis; assay type: ADME, organism-based; details: in vivo, read-out: beta t1/2 (converted)
Summary of the method: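 Female BALB/c mice, 20-25 g, five per route. Dosed 25 mg/kg p.o. in 0.5% carboxymethyl cellulose or 2.5 mg/kg i.v. in 10% DMSO/saline. Blood sampled 5 min-72 h (p.o.) or 2 min-48 h (i.v.), quantified by LC/MS/MS with ESI+. Parameters by non-compartmental analysis; F = (AUCpo×dose_iv)/(AUCiv×dose_po)×100%.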

[9] = Cmax in Balb/c mouse at 2.5 mg/kg, iv by LC-MS/MS analysis; assay type: ADME, organism-based; set-up: route intravenous, dose 2.5 mg/kg; details: in vivo; summary of the method: as §2
[10] = AUC (0 to infinity) in Balb/c mouse at 2.5 mg/kg, iv by LC-MS/MS analysis; assay type: ADME, organism-based; set-up: time infinity, route intravenous, dose 2.5 mg/kg; details: in vivo; summary of the method: as §2
[11] = MRT (0 to t) in Balb/c mouse at 2.5 mg/kg, iv by LC-MS/MS analysis; assay type: ADME, organism-based; details: in vivo; summary of the method: as §2
[12] = Mutagenicity in Salmonella typhimurium TA100 up to 1000 ug measured after 48 to 72 hrs in absence of S9 fraction by Ames test; assay type: toxicity; details: salmonella enterica subsp. enterica serovar typhimurium, dose <=1000 µg, time 48-72 hrs
Summary of the method: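 Mini-Ames test in S. typhimurium TA100, up to 1000 μg/well, DMSO vehicle. Run with 10% S9 mix or PBS in molten top agar on minimal agar, 37 °C for 48-72 h. Revertants counted manually. Positive if revertants rise ≥2-fold over vehicle mean in a dose-related manner.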

[13] = Mutagenicity in Salmonella typhimurium TA100 up to 1000 ug measured after 48 to 72 hrs in presence of S9 fraction by Ames test; assay type: toxicity, subcellular; details: salmonella enterica subsp. enterica serovar typhimurium, dose <=1000 µg, time 48-72 hrs
Summary of the method: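 Mini-Ames, plate incorporation in 6-well format. Bacteria, compound (DMSO vehicle, top 1000 µg/well), and 10% S9 mix or PBS were mixed into molten agar at 45°C and poured over minimal agar, then incubated 37°C for 48-72 h. Revertants were counted manually and the background lawn inspected. A result is positive at ≥2-fold the mean vehicle revertants with a dose-related increase.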

[14] = Inhibition of human CaV alpha1c/alpha2/delta/beta2a expressed in HEK293 cells measured after 60 mins by fluo-4 AM dye based fluorescence assay; assay type: cell-based; details: HEK293, 1 h
Summary of the method: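 HEK-293 cells stably expressing human Cav1.2 (α1c, α2/δ, β2a) plus Kir2.3, seeded 1.2×10^4/well overnight in 1% FBS medium. Loaded with fluo-4 AM (4 μM), probenecid (5 mM) and brilliant black (1 mM) in 2× dye solution, 60 min at 37 °C. Ten concentrations from 1.52 to 30000 nM, duplicate, read on FLIPR (ex 470-495, em 515-575 nm). Inhibition normalised to KCl EC80 and solvent control; IC50 fitted.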

[15] = Inhibition of human Nav1.5 expressed in CHO cells at -80 mV holding potential by whole-cell patch-clamp method; assay type: cell-based
Summary of the method: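 CHO cells expressing Nav1.5, whole-cell patch clamp. Extracellular saline with 132 mM NaCl, 10 mM HEPES, pH 7.35; KCl/EGTA/MgATP pipette solution. Holding potential -80 mV, 20 ms step to -10 mV. Final compound concentrations 0.3–30 μM, diluted from DMSO stocks.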

[16] = target: T1, Amine oxidase [flavin-containing] B (Homo sapiens, UniProt P27338); assay: Inhibition of recombinant human MAOB expressed in baculovirus infected insect cells using kynuramine as substrate measured after 20 mins by LC-MS/MS analysis
T1 sequence (P27338 whole entry): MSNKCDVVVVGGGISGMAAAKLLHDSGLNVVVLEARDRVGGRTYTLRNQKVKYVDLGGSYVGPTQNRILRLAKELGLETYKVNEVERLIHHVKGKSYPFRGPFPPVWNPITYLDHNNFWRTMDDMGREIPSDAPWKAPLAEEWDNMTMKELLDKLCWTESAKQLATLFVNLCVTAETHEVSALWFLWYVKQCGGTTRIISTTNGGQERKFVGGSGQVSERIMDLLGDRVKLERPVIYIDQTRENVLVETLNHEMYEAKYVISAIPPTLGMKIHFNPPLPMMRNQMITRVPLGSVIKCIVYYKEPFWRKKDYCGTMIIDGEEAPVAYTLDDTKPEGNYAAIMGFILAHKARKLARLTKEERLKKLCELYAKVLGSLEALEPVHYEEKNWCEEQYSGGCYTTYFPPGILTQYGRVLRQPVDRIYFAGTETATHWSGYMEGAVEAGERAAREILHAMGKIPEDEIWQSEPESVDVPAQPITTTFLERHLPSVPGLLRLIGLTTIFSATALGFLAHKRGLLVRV
Summary of the method: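 Recombinant human MAO-A or MAO-B (50 μg/mL) in 100 mM potassium phosphate pH 7.4 with 5 mM MgCl2. Kynuramine substrate at 50 μM (MAO-A) or 25 μM (MAO-B). […] 4-Hydroxyquinoline formation measured by LC-MS/MS versus vehicle; IC50 derived.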

Structure (SMILES)	MIC [1]	IC50 [2]	remaining at 0.5 h, 1 µM [3]	Stabilty [4]	Cmax [5]	AUC(0-inf) [6]	MRT last [7]	half-life [8]	Cmax [9]	AUC(0-inf) [10]	MRT last [11]	Activity [12]	Activity [13]	IC50 [14]	IC50 [15]	IC50 [16]	MIC ([1]; Mycobacterium tuberculosis, H37Rv, read-out: MIC)
CC(=O)NC[C@@H]1OC(=O)N2c3cc(F)c(N4CCSCC4)cc3OC[C@@H]12	0.03 µg/mL (≈ 0.0787 µM)	> 100 µM	48.7%	Stable	3000 ng/mL	7620 ng·h/mL	7.59 h	0.923 h	4200 ng/mL	1190 ng·h/mL	0.54 h	Non-Toxic	Non-Toxic	> 30 µM	> 30 µM	3.2 µM	–
CC(=O)NC[C@@H]1OC(=O)N2c3cc(F)c(N4CC[S+]([O-])CC4)cc3OC[C@@H]12	–	60.6 µM	100%	Stable	1520 ng/mL	9020 ng·h/mL	9.83 h	3.81 h	115 ng/mL	592 ng·h/mL	3.52 h	Non-Toxic	Non-Toxic	> 30 µM	> 30 µM	> 100 µM	0.44 µg/mL (≈ 1.11 µM)
